Bioassay records as filed in PubChem.
CHOP inhibitor: blocks CHOP induction under ER stress; CHO-K1 CHOP-promoter luciferase, tunicamycin-induced, 15-18 h; inhibition, % at 10 µM; 3.8% of 220,000 active;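 active = compounds that reduced the stress-induced luciferase reporter signal by more than about 70% of percent inhibition, limit read from the data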;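 note: 0% = tunicamycin plus vehicle and 100% = wells without tunicamycin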
Dynein cargo inh: blocks dynein driven cargo transport along microtubules; 3617.4 mouse cells, GR-EGFP nuclear translocation imaging; test concentration mostly 20 µM; stimulated with dexamethasone, 1 µM; hits give low values; z-score, hits read low; 0.47% of 220,000 active;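 active = plate z-score of nuclear minus cytoplasmic receptor signal below a set negative limit, without overly bright fluorescence or cell loss, cut at about -3.5 in these data, passing the limit was not always enough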;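 note: z-score of nuclear minus cytoplasmic ring GR-EGFP intensity difference per well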
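Buffer or medium: tet-free, stripped-serum medium; reagent: dexamethasone at 1.0 µM final, 30 min; incubation: 48 h induction, 1 h compound, 30 min dex at 37 °C; measured by: formaldehyde fixation, Hoechst nuclear stain, 10x automated fluorescence imaging; read-out: nuclear-to-cytoplasmic GR-EGFP distribution per well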
L major viab: Leishmania major promastigote growth inhibition | Leishmania major promastigotes, resazurin fluorescence viability | inhibition, % at 10 µM | 9% of 200,000 active | AID 1063; in the data active = inhibition above about 50%;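 note: promastigotes grown with compound for 44 hours at 28 °C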
MT stabilize HCS: microtubule stabilization, imaging screen; HeLa tubulin immunostaining HCS, 24 h; share of cells brighter than vehicle mean+2SD; % tubulin-high responders, % at 10 µM; 0.83% of 200,000 active; AID 2205;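 active = plate Z-score above 3 for both tubulin-high and condensed-nucleus cell shares, with cell loss under 80%, at 10 µM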;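 note: anti alpha tubulin signal scored within the nucleus-defined area of each cell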
bCat nuc transl: modulators of beta-catenin nuclear translocation; HeLa beta-catenin nuclear translocation, immunofluorescence imaging; 0.3% of 190,000 active; AID 1665; nuclear translocation activity, % at 5 µM;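 active = nuclear translocation activity above 50% at 5 µM, with a well cell count of 50 or more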;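 note: per-cell ratio of nuclear to cytoplasmic median beta-catenin stain intensity; plate controls were DMSO negative control for no effect and GSK-3 inhibitor IX positive control for full effect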
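test system = HeLa cells, endogenous beta-catenin | dosing = single 5 µM dose plus 0.02–20 µM confirmation series | times = compound treatment 24 h, 37°C, 5% CO2 | technique = beta-catenin immunofluorescence imaging with DAPI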
Autophagy HCS: modulators of autophagy; MEF GFP-LC3 puncta imaging; test concentration mostly 10 µM; calls only at 10 µM (by protocol); 0.98% of 190,000 active;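 active = percentage of spot-positive cells more than 3 SD above its plate mean, without a fluorescence outlier flag or 80% toxicity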;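 note: spot-positive cell cutoff set from DMSO-treated cells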
Active calls of the source: *; i = inactive; . = no result given; + = active, no number. Hits are enriched below; roughly 12% of the tested compounds scored in any of these assays.

SMILES	CHOP inhibitor	Dynein cargo inh	L major viab	MT stabilize HCS	bCat nuc transl	Autophagy HCS
COc1ccc2nc(SCC(=O)Nc3ccc4c(c3)OCCO4)[nH]c2c1	76.5*	-0.227	-0.7	1.6	1.4	i
CCn1cc(CNC(=O)c2cccc([N+](=O)[O-])c2)cn1	-5.2	2.33	89.1*	2.2	0.4	i
CC(C)C(=O)N(c1cc2sc(=O)oc2c2ccccc12)S(=O)(=O)c1cccs1	69.4	0.0293	50.3*	1.2	-1.5	i
Cc1nn2c(COc3ccc(NC(=O)c4ccccc4Cl)cc3)nnc2c2ccccc12	-11.0	0.283	3.0	17.5*	-0.8	i
CC(c1nnnn1C(C)(C)C)N(Cc1cccnc1)Cc1ccccc1Cl (stereo not given)	25.5	-0.105	96.5*	1.6	0.0	i
CCCn1cnc2c(=S)nc(N)[nH]c21	6.9	0.53	.	.	1.2	.
Cc1ccc(S(=O)(=O)NNC(=O)Nc2ccc(Cl)cc2)cc1	3.3	-0.127	-2.8	1.1	-1.0	i
Cc1ccccc1C(=O)N1CCc2cc(-c3nc(NC(=O)Cc4ccc5c(c4)OCO5)sc3C)ccc21	52.1	0.204	98.8*	1.4	1.7	i
COC(=O)CCSCC(=O)N1N=C(c2ccc(OC)cc2)CC1c1cccc(OC)c1OC (stereo not given)	7.9	-0.346	6.5	7.0	-1.5	i
O=c1oc2ccccc2cc1-c1ccc(O)cc1O	19.1	-0.894	-11.7	1.3	-2.2	i
Cc1cc(Oc2ccc(Br)cc2)nc(SCC(=O)c2ccccc2)n1	29.1	-0.131	28.7	2.6	-2.3	i
O=C(C1=C[C@H](c2coc3ccccc3c2=O)C[C@H](OCCCCO)O1)N1CCN(Cc2ccc3c(c2)OCO3)CC1	33.7	-0.762	0.4	4.5	-2.7	i
O=C(Nc1cccc(-c2cn3cccnc3n2)c1)c1ccco1	19.4	-1.83	100.1*	6.6	-2.6	i
CCOc1ccc2nc(NCCNC(=O)C(C)C)c(C)cc2c1	70.6*	-0.716	6.5	4.7	1.1	i
O=C(Nc1cccc(Cl)c1)Nc1cccc(C(=O)O)c1	21.1	-0.513	.	.	-0.6	.
CCCC(=O)NC(c1ccco1)c1c(O)ccc2ccccc12 (stereo not given)	16.2	0.0878	56.7*	4.4	-1.0	i
COc1ccc(-c2n[nH]c(=S)n2-c2ccc3c(c2)OCCO3)cc1	-16.3	0.384	-2.3	3.9	-1.7	i
COc1ccc(/C=N/Nc2nc(Nc3ccccc3)nc(N3CCCC3)n2)cc1[N+](=O)[O-]	83.5*	-0.0952	-1.9	7.3	1.0	+
CCCCCC(=O)Nc1nc(C)c(-c2csc(Nc3ccc(Cl)cc3)n2)s1	20.8	0.146	28.6	2.9	1.8	i
O=[N+]([O-])c1nn(-c2ccc3c(c2)OCCO3)n(O)c1=NCc1ccc(F)cc1	10.9	1.95	96.9*	2.9	-1.6	i
CCCn1c(=N)n(CC(O)COc2cccc(C)c2)c2ccccc21 (stereo not given)	12.7	-1.56	95.6*	3.0	.	i
CC(C)(C)c1cc[n+](C2=C([O-])c3ccccc3C(=O)/C2=N\S(=O)(=O)c2cccs2)cc1	81.0*	-0.58	.	.	-0.6	.
Cc1cc(O)c(-c2cc(C(=O)Nc3ccc(S(=O)(=O)N4CCOCC4)cc3)[nH]n2)cc1C	87.3*	-0.0201	48.0	8.4	3.5	i
Cc1cccc(-n2nnnc2SCC(=O)Nc2cccc(S(N)(=O)=O)c2)c1	18.6	-0.186	.	.	-0.5	.
CCCC(Oc1ccc(Br)cc1)c1nc2c3cc(OC)c(OC)cc3nc(=S)n2[nH]1 (stereo not given)	-50.7	-0.217	96.8*	3.6	-0.2	i
SMILES	CHOP inhibitor	Dynein cargo inh	L major viab	MT stabilize HCS	bCat nuc transl	Autophagy HCS
Cc1ccc(CSc2ccc3nnc(-c4ccccn4)n3n2)cc1	-3.4	0.188	1.6	2.5	6.0	i
O=C(c1ccco1)N1CCN(C(c2ccc(Cl)cc2)c2nnnn2CC2CCCO2)CC1 (stereo not given)	31.1	2.44	62.9*	2.0	-3.9	i
Cc1cccc(-c2nnc(SCC3CNC(=O)O3)n2-c2ccc(Cl)cc2)c1 (stereo not given)	45.9	0.142	95.7*	1.8	.	i
C=CCn1c(Oc2cc(C)ccc2C)nc2c1c(=O)n(C)c(=O)n2C	19.1	0.736	-7.8	3.2	-1.0	+
COc1ccc(/C=C/CN2CCN(Cc3cccc(OC)c3)C(CCO)C2)cc1 (stereo not given)	18.7	0.334	93.4*	1.5	0.4	i
CCNC(=S)N(Cc1cc2cc(C)cc(C)c2[nH]c1=O)C1CCCC1	31.1	0.868	98.9*	5.9	-1.2	i
Cc1cccc(N2CCN(CC(=O)NCC3CCCCC3)CC2)c1C	75.8*	-0.446	16.2	4.2	0.7	i
CCCc1nnc(NC(=O)Cn2cnc3ccccc3c2=O)s1	10.1	0.893	-4.0	3.2	-2.4	i
CCNC(=O)CN1C(=O)NC2(CCCCCC2)C1=O	11.8	-0.332	-4.8	1.6	.	i
O=C(CSc1ccc([N+](=O)[O-])cc1)Nc1cccc(S(=O)(=O)Nc2ccccc2F)c1	13.6	0.0746	13.5	3.0	0.1	i
CCN(CC)c1ccc(C2NCC(c3ccc([N+](=O)[O-])cc3)O2)cc1 (stereo not given)	-5.8	-0.44	-2.0	2.5	4.5	i
O=C(ONC1=NCCCCC1)c1ccc([N+](=O)[O-])cc1	10.8	0.034	-0.2	2.3	-1.1	i
C/C=C/C=[N+](\[O-])C(C)/C(=N/O)c1ccc(F)cc1 (stereo not given)	32.9	0.083	-5.0	2.9	-0.9	i
COc1ccc(C2c3c(ncn(CCN4CCOCC4)c3=N)Oc3ccc4ccccc4c32)cc1OC (stereo not given)	-2.4	0.55	100.4*	21.6	6.0	i
Cc1nc2ccc(NC(=O)c3ccccc3)cc2s1	-3.4	-0.533	-2.1	2.9	-1.0	i
CSc1ccc(CNc2ccc(Cl)cc2)cc1	-15.0	1.32	99.9*	3.0	1.5	i
O=C(CSc1nnc(-c2ccccc2F)n1C1CC1)Nc1cccnc1Cl	23.3	-0.471	-9.9	3.6	-1.8	i
COc1ccc(NC(=O)C2CCCN2C(=O)OCc2ccccc2)c(OC)c1 (stereo not given)	-0.3	-0.247	-7.1	1.5	-2.0	i
O=C(NCCN1C(=O)S/C(=C\c2cccs2)C1=O)[C@H](Cc1ccccc1)N1C(=O)c2ccccc2C1=O	27.7	0.136	45.7	1.5	.	i
O=C(Cc1ccccc1)NC(=S)Nc1cc(C(F)(F)F)ccc1Cl	94.8*	0.27	-5.0	1.7	-2.5	i
CCN(CC)CCn1c(SCC(=O)NCc2ccco2)nc2c(sc3ccccc32)c1=O	-5.6	1.09	3.1	4.5	.	i
Cn1c2ccccc2c2nnc(SCN3C(=O)c4ccccc4C3=O)nc21	.	.	.	.	4.0	.
